This is an account of results in ChEMBL document CHEMBL4138193, “Novel indole and triazole based hybrid molecules exhibit potent anti-adipogenic and antidyslipidemic activity by activating Wnt3a/β-catenin pathway” (Eur J Med Chem, 2018).

The structures appear in SMILES notation. Activity calls are given as the source filed them. The calls are words filed in the database; no cut-off is given here.

Data set [1] has as its system 3T3-L1. As to the kind of experiment: Induction of Wnt10a mRNA expression in mouse 3T3L1 cells at 20 uM by qRT-PCR analysis. The format is functional, cell-based. The essentials: (§1)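 3T3-L1 cells induced with MDI differentiation medium with or without 20 µM. RNA isolated with TRIzol and 500 ng reverse-transcribed to cDNA for real-time PCR. n=3 with triplicates, mean ± SD; one-way ANOVA with Bonferroni post-test.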
A general note: Quantitative PCR measures a nucleic acid by following its amplification.

For data set [2], the species on record is Mus musculus. In words: Activation of Wnt3a/beta-catenin in mouse 3T3L1 cells assessed as down-regulation of CDK2 expression at 20 uM after 16 to 24 hrs by Western blot analysis. Type of data set: cell-based. Put shortly: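 3T3-L1 cells given MDI differentiation media (0.5 mM IBMX, 5 µg/ml insulin, 250 nM dexamethasone) with or without 20 µM compound. Proteins isolated at 16 and 24 h and probed by Western blot for CDK2, CDK4, CDK6, cyclin D1 and D3. Densitometry normalized to actin, n=3, mean ± SD, Student t test.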
On the technique in general: In western blotting, separated proteins are transferred to a membrane and probed.

The species entered for a further data set is Homo sapiens. In words: Anti-adipogenic activity in human differentiated MSC assessed as reduction in lipid accumulation at 5 to 20 uM after 20 mins by Oil Red O absorbance method. Type of data set: functional. The essentials: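 C3H10T1/2 or human MSC differentiated with IBMX/insulin/dexamethasone media containing 5, 10 or 20 µM compound. Cells stained with Oil red O (0.36% in 60% isopropanol, 20 min), dye extracted with isopropanol, absorbance read at 492 nm. n=3, mean ± SD, Student t test against MDI group.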

Data set [3] has as its system 3T3-L1. As to the kind of experiment: Induction of Wnt5b mRNA expression in mouse 3T3L1 cells at 20 uM by qRT-PCR analysis. The format is functional, cell-based. The essentials: as §1
Data set [4] is filed under the species Mus musculus. As to the kind of experiment: Activation of Wnt3a/beta-catenin in differentiated mouse 3T3L1 cells assessed as down-regulation of AP2 protein expression at 20 uM after 16 to 24 hrs by Western blot analysis. Put shortly:
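3T3-L1 preadipocytes grown to confluence in high-glucose DMEM/10% FBS, then given differentiation media (0.5 mM IBMX, 5 µg/ml insulin, 250 nM dexamethasone) with or without 20 µM compound. Protein isolated at set time points, lysed with protease/phosphatase inhibitors, BCA-quantified, resolved by 8–12% SDS-PAGE, immunoblotted with ECL detection. β-actin loading control, densitometry normalized to actin, n=3.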

The subject of data set [5] is 3T3-L1. As to the kind of experiment: Induction of Wnt5a mRNA expression in mouse 3T3L1 cells at 20 uM by qRT-PCR analysis. Type of data set: functional, cell-based. The essentials:
as §1

Data set [6] relates to Syrian golden hamster. As to the kind of experiment: Induction of reverse cholestrol transport in high fat diet-induced dyslipidemia Syrian Golden hamster model assessed as decrease in CETP mRNA expression in liver at 100 mg/kg, po administered for 1 week by qRT-PCR analysis. Conditions: Mesocricetus auratus. The format is functional, organism-based.
Data set [7] relates to Syrian golden hamster. In words: Induction of reverse cholestrol transport in high fat diet-induced dyslipidemia Syrian Golden hamster model assessed as decrease in CYP7A1 mRNA expression in liver at 100 mg/kg, po administered for 1 week by qRT-PCR analysis. Type of data set: functional, organism-based. As to conditions: Mesocricetus auratus.
The test system of data set [8] is Syrian golden hamster. As to the kind of experiment: Induction of reverse cholestrol transport in high fat diet-induced dyslipidemia Syrian Golden hamster model assessed as decrease in NPCL1 mRNA expression in liver at 100 mg/kg, po administered for 1 week by qRT-PCR analysis. Type of data set: functional, organism-based. As to conditions: Mesocricetus auratus.

Data set [9] has as its system Syrian golden hamster. As to the kind of experiment: Induction of reverse cholestrol transport in high fat diet-induced dyslipidemia Syrian Golden hamster model assessed as increase in SCARB1 mRNA expression in liver at 100 mg/kg, po administered for 1 week by qRT-PCR analysis. Conditions: Mesocricetus auratus. The format is functional, organism-based.
The subject of data set [10] is 3T3-L1. As to the kind of experiment: Cytotoxicity against mouse 3T3L1 cells at 1 to 1000 uM after 24 hrs by MTT assay. As to conditions: 3t3-l1, 24 h. The format is cell-based. Put shortly: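 3T3-L1 cells seeded at 1×10^4 per well and grown 24 hr, then exposed to 1–1000 µM for 24 hr. Medium was replaced with MTT medium ([…]) for 3 hr and the formazan dissolved in DMSO. Absorbance read at 570 nm; three independent experiments, mean ± SD.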
For orientation: Formazan colour is commonly taken as a measure of viable cells.

Data set [11] is filed under the species Mus musculus. In words: Activation of Wnt3a/beta-catenin in mouse 3T3L1 cells assessed as increase in CREB mRNA expression at 20 uM by qRT-PCR analysis. The format is cell-based. The essentials:
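3T3-L1 cells differentiated with IBMX/dexamethasone/insulin media with or without 20 µM compound over the differentiation period. RNA extracted with TRIZOL, 500 ng reverse-transcribed to cDNA, then quantitative real-time PCR. Three independent experiments run in triplicate, mean ± SD, one-way ANOVA with Bonferroni posttest.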

Data set [12] is filed under the species Mus musculus. In words: Activation of Wnt3a/beta-catenin in mouse 3T3L1 cells assessed as down-regulation of cyclinE expression at 20 uM after 16 to 24 hrs by Western blot analysis. The format is cell-based.
Data set [13] is filed under the species Mus musculus. As to the kind of experiment: Activation of Wnt3a/beta-catenin in differentiated mouse 3T3L1 cells assessed as upregulation of phosphorylated beta-catenin expression at 20 uM after 16 to 24 hrs in presence of beta-catenin/TCF complex inhibitor FH353 by Western blot analysis. The essentials: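 Confluent 3T3-L1 cells given differentiation media (IBMX/insulin/dexamethasone) with 20 µM compound, with or without the β-catenin/TCF inhibitor FH353 (10 µM). Proteins isolated at 16 and 24 h and Western blotted after SDS-PAGE and nitrocellulose transfer. Blocking in 5% milk/TBS-T, primary antibody overnight at 4 °C, chemiluminescent detection, β-actin control, three independent experiments.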

Data set [14] has as its system Syrian golden hamster. In words: Anti-atherosclerotic activity in high fat diet-induced dyslipidemia Syrian Golden hamster model assessed as reduction in atherogenic index by measuring serum triglycerides to HDL ratio at 100 mg/kg, po administered for 1 week followed by overnight fasting post last dose by clinical bio-analyzer analysis. Type of data set: functional, organism-based. As to conditions: Mesocricetus auratus. Put shortly:
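Male Syrian golden hamsters (8–10 wk, 100–120 g), 4 per group, given 45% kcal HFD for 4 days, then 100 mg/kg p.o. in 0.5% NaCMC daily for one week alongside HFD. Blood taken from retro-orbital plexus after overnight fast. TG, HDL, LDL, ALT, AST measured on a clinical bio-analyzer and NEFA by kit. Mean ± SEM, one-way ANOVA with Bonferroni.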

For data set [15], the species on record is Mus musculus. As to the kind of experiment: Activation of Wnt3a/beta-catenin in mouse 3T3L1 cells assessed as down-regulation of PPARgamma expression at 20 uM after 2 to 6 days in presence of FH353 by Western blot analysis. Type of data set: cell-based.
Data set [16] has as its system Syrian golden hamster. As to the kind of experiment: Induction of reverse cholestrol transport in high fat diet-induced dyslipidemia Syrian Golden hamster model assessed as reduction in adipocyte hypertrophy at 100 mg/kg, po administered for 1 week by H and E staining based assay. As to conditions: Mesocricetus auratus. Type of data set: functional, organism-based. Put shortly: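 Male Syrian Golden hamsters on 45% kCal HFD, dosed 100 mg/kg p.o. in 0.5% NaCMC for one week, 4 per group. Food intake and body weight recorded daily. At the end, animals were saline-perfused and liver and eWAT were excised and weighed. Paraffin sections stained with H&E and imaged at 20x.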

The test system of data set [17] is Syrian golden hamster. In words: Effect on serum HDL level in high fat diet-induced dyslipidemia Syrian Golden hamster model at 100 mg/kg, po administered for 1 week followed by overnight fasting post last dose by clinical bio-analyzer analysis. Type of data set: ADME, organism-based, Mesocricetus auratus. As to conditions: in vivo, 168 h. The essentials:
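Male Syrian Golden hamsters (8-10 weeks, 100-120 g), 4 per group, given 45% kCal high fat diet for 4 days, then HFD plus oral dosing in 0.5% w/v NaCMC for one week. After an overnight fast, blood was taken from the retro-orbital plexus under anesthesia and serum was analysed on a clinical bio-analyzer. Mean ± SEM; one-way ANOVA with Bonferroni post-test.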

As to `Cc1ccc(S(=O)(=O)N(Cc2cn(Cc3cccc(F)c3F)nn2)Cc2cn(S(=O)(=O)c3ccc(C)cc3)c3ccccc23)cc1`, the result with 3T3-L1 [1], in the data set with 3T3-L1 [3], in the data set with 3T3-L1 [5], in the data set listed under Mus musculus [13] and in the data set filed under Mus musculus [15] was inactive. For the same compound, the outcome in the data set listed under Mus musculus [2], in the data set filed under Homo sapiens, in the data set listed under Mus musculus [4], in the data set on Syrian golden hamster [6], in the data set with Syrian golden hamster [7] and in the data set on Syrian golden hamster [8] was Active. Further, the outcome with Syrian golden hamster [9], in the data set listed under Mus musculus [11], in the data set filed under Mus musculus [12], in the data set with Syrian golden hamster [14] and in the data set with Syrian golden hamster [16] was Active. Besides, the Activity result in the data set with 3T3-L1 [10] and in the data set with Syrian golden hamster [17] was “Non-Toxic” in each case.
